# Hits are enriched below; roughly 2.6% of the tested compounds scored in any of these assays.
# PRMT1 inh: blocks human protein arginine methyltransferase 1; Q99873; recombinant PRMT1, activity-based probe fluorescence polarization; actives 1.3% (n = 370,000); inhibition, % at 2.79 µM;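 active = inhibition above about 21% made by adding two undisclosed values, limit read from the data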
# Target sequence (Q99873 whole entry, looked up): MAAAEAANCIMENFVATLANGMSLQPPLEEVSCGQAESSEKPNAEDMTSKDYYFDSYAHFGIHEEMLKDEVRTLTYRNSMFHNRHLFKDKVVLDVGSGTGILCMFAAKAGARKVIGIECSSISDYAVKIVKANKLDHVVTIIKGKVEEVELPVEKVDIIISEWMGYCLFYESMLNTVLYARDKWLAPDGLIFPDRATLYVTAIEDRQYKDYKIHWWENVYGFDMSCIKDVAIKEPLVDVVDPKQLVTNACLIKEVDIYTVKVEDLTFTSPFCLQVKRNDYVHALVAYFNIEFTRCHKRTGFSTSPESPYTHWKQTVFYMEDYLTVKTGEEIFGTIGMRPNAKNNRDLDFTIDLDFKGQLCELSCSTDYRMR
# TCR-CD3 inh: human TCR-CD3 binding inhibition. TAMRA-labeled TCR probe fluorescence, biochemical. inhibition, % at 9.4 µM. actives 0.37% (n = 360,000). AID 651800; in the data active = inhibition above about 19%;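 also: recombinant mutant TCR 2C K166C tagged with TAMRA read by polarization; 0% = receptor in buffer alone and 100% = receptor with positive control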
# mABHD4 FP: inhibitors of mouse ABHD4; Q8VD66; purified mABHD4, FP-Rh probe fluorescence polarization; inhibition, % at 8.92 µM; actives 0.54% (n = 370,000); AID 720543;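 active = inhibition exceeding the mean over every tested compound plus 3 SD, cut at about 30% in these data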;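 also: 0% = plate median of compound wells and 100% = S159A mutant with DMSO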
#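 Test system: mABHD4 protein | Buffer or medium: HEPES pH 7.0 buffer, 150 mM NaCl, 0.01% Pluronic F-127 | Probe or stimulus: FP-Rh fluorescent activity-based probe, added after compound pre-incubation | Timing: Pre-incubation 45 min, probe exposure 60 min, at 25 °C | Technique: Fluorescence polarization, excitation 525 nm, emission 598 nm, BODIPY TMR filters | Repeats: Single well per compound (singlicate)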
# SIAE inh: inhibitors of human sialic acid acetylesterase SIAE. SIAE FP-Rh probe binding, fluorescence polarization. AID 1053197. actives 0.69% (n = 370,000). inhibition, % at 9.66 µM. Q9HAT2;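 active = inhibition above a cutoff: mean of compounds within the control limits plus 3 SD of those, cut at about 17% in these data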;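 also: 0% = plate median of compound wells and 100% = probe without SIAE protein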
# HTRA1 inh: blocks human HTRA1 serine peptidase; Q92743; recombinant HTRA1, FP-rhodamine activity-based probe, fluorescence polarization; inhibition, % at 5.96 µM; actives 0.5% (n = 340,000); AID 504803; in the data active = inhibition above about 36%;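 also: 0% = enzyme with DMSO and 100% = wells lacking enzyme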
# PRMT1 confirm: confirmation of human PRMT1 inhibitors | shares compounds with PRMT1 inh | recombinant His-PRMT1, activity-based probe fluorescence polarization | inhibition, % at 2.79 µM | actives 42% (n = 3,300) | AID 687036;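 active = mean inhibition across replicates above the hit cutoff derived for the earlier primary screen, cut at about 22% in these data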
# * marks the source's active call; other numbers are inactive results; . = no result given; ! = repeats disagree.
SMILES,PRMT1 inh,TCR-CD3 inh,mABHD4 FP,SIAE inh,HTRA1 inh,PRMT1 confirm
CCn1cc(C=C2C(=O)N(C)C(=O)N(C)C2=O)c2ccccc21,7.1,0.4,-0.6,-7.0,-0.8,.
COc1ccc(C2=NCC(=S)Nc3ccc(Cl)cc32)cc1Cl,40.2*,6.3,1.3,0.1,-5.5,-2.1
O=C(NC(Cc1ccccc1)P(=O)(O)Oc1ccccc1)OCc1ccccc1 (configuration not stated),-5.9,.,0.5,5.1,.,.
O=C1NC(=S)NC(=O)C1=Cc1cccn1-c1ccc(O)cc1,42.4*,5.8,28.7,8.3,19.9,67.9*
OC1CN2CCCC(O)C2C1O (configuration not stated),-0.3,7.3,-0.5,8.3,.,.
CCOP(=O)(OCC)C(NC(=O)c1ccccc1)C(Cl)(Cl)Cl (configuration not stated),-0.4,-0.3,-2.9,3.3,-2.4,.
O=C(NC1CN2CCC1CC2)c1ccc(Cl)cc1 (configuration not stated),-4.2,0.9,-3.1,0.8,.,.
CCc1c(-c2ccccc2)nc2ccccc2c1C(=O)N1CCC2(CC1)OCCO2,2.2,1.2,-1.5,2.1,5.2,.
N#CC1c2ccccc2-n2nncc2CN1C(=O)c1cccnc1 (configuration not stated),-3.0,.,4.5,0.8,.,.
C[C@H](Cc1ccc(OCC(=O)O)cc1)NC[C@H](O)c1cccc(Cl)c1,-3.7,4.4,12.8,4.5,.,.
CCOc1ccc(N2C(=O)/C(=C\c3cccs3)C(=O)NC2=S)cc1,19.0,-63.1,-123.2,-37.1,.,.
COc1ccc(CN2C(=O)NC(=O)/C(=C/c3ccc([N+](=O)[O-])s3)C2=O)cc1,31.4*,-37.9,-81.8,-8.0,34.2,65.7*
N=c1c2c(-c3ccccc3)c(-c3ccccc3)n(Cc3ccccc3)c2ncn1C1CCC(O)CC1 (configuration not stated),-4.5,.,6.6,16.9,.,.
CN1C(=O)C(=Cc2c(OCc3cnc(Cl)s3)ccc3ccccc23)C(=O)N(C)C1=O,43.5*,-11.0,-12.9,-13.8,-19.1,-1.1
Nc1c2c(nc3ccccc13)CCN(Cc1ccccc1)C2,44.3*,3.2,7.6,-1.4,1.6,9.1
COc1ccc(C(=O)NC(=S)N2C[C@H]3C[C@H](C2)c2cccc(=O)n2C3)cc1OC,-1.7,6.9,4.9,-0.1,-0.3,.
CCN(CC)c1ccc(/C=C2/C(=O)NC(=O)N(Cc3ccco3)C2=O)cc1,29.7*,-72.4,-70.7,-87.2,-17.1,3.2
CN1CCC2(CC1)C(C#N)=C(N)NC(S)=C2C#N,30.6*!,-22.8,8.0,-7.8,14.9,18.9
O=C1NC(=O)N(Cc2ccc(F)cc2)C(=O)/C1=C\c1ccc([N+](=O)[O-])s1,39.3*,-44.8,-65.3,-44.8,42.6*,71.9*
O=C1NS(=O)c2cc([N+](=O)[O-])cc([N+](=O)[O-])c21 (configuration not stated),37.8*,-3.6,12.0,-3.9,7.0,26.6*
COC(=O)C1=C(c2c(C)noc2C)C[C@@H]2CC[C@H]1N2C(=O)NCCOc1ccc(OC)cc1,3.1,-0.9,-18.7,4.0,-0.3,.
CO[C@H]([C@H](C)/C=C/N(C)C=O)[C@@H](C)C(=O)CC[C@H](C)[C@H](O)[C@H](C)[C@H]1OC(=O)/C=C/C(C)=C/[C@H](O)[C@H](OC)C[C@@H]2C=CC[C@@H](C[C@H](OC)[C@@H](CO)[C@@H](OC)C[C@@H](OC)[C@@H]1C)O2,-1.9,.,-1.2,-0.3,.,.
COc1ccc(N2C(=O)NC(=O)/C(=C\c3ccc([N+](=O)[O-])s3)C2=O)cc1,39.4*,-53.5,-70.9,-65.0,18.2,49.6*
CCCCCN1C(=O)c2ccccc2[C@@]2(C(=O)OCC)Cc3cc(OC)ccc3[C@@H]12,6.6,5.7,-8.7,-8.8,.,.
Cc1cc(N2CCNC[C@@H]2C)ccc1N1CC[C@@H](O)C1,46.9*,4.6,19.9,6.7,.,3.4
SMILES,PRMT1 inh,TCR-CD3 inh,mABHD4 FP,SIAE inh,HTRA1 inh,PRMT1 confirm
Cc1cc2c(cc1C)NP(=S)(c1ccccc1)N2,-0.7,1.0,4.7,1.3,-6.4,.
O=C1NC(=S)N(c2ccccc2)C(=O)/C1=C/c1ccco1,54.7*,-53.1,17.5,-18.4,5.0,74.3*
O=C1NC(=O)C2(CCN(c3ccccc3)CC2)C(=O)N1,-3.3,7.5,-0.1,5.9,1.0,.
C=CCCC(NC(=O)OCc1ccccc1)P(=O)(Oc1ccccc1)Oc1ccccc1 (configuration not stated),3.4,.,-8.1,-1.6,.,.
Cc1ccc2[nH]c3c(c2c1)CN(C(=O)CN1C[C@H]2C[C@@H](C1)c1cccc(=O)n1C2)CC3,49.7*,0.1,4.1,3.9,-5.8,0.9
C[C@]12CCC3C(CC[C@H]4C[C@@H](O)[C@H](O)C[C@]34C)C1CC[C@@H]2O (some centres not stated),2.8,-6.0,-0.4,-0.6,10.0,.
O=C1NC(=O)N(CCc2ccc(F)cc2)C(=O)/C1=C/c1ccco1,35.4*,-16.7,15.8,-7.4,31.1,3.3
COc1ccc2c(c1)C13CCCC[C@@H]1C(C2)N(C)CC3 (some centres not stated),135.9*,-5.8,-3.5,1.6,5.5,3.9
CCOc1cccc(N2C(=O)/C(=C/c3ccco3)C(=O)NC2=S)c1,20.1,-78.8,-6.7,-5.9,13.5,.
Cc1cc(C)cc(N2C(=O)NC(=O)/C(=C\c3cccn3-c3ccc(Cl)cc3)C2=O)c1,2.5,-0.4,-5.3,-20.7,0.4,.
COc1ccc(N2C(=O)NC(=O)/C(=C/c3ccc([N+](=O)[O-])s3)C2=O)cc1,19.1,-55.7,-64.1,-40.1,.,.
CCCCn1c(NC(=O)c2ccco2)c(C(=O)OCC)c2nc3ccccc3nc21,40.8*,-4.6,-15.7,-4.5,-7.3,7.7
CC1=NNC(=O)C1Br (configuration not stated),49.9*,6.2,5.7,2.1,2.8,73.6*
COc1ccccc1C=C1C(=O)NC(=S)NC1=O,29.6*,-4.0,-3.4,2.9,7.5,38.7*
Nc1cc(Cl)c2nonc2c1[N+](=O)[O-],40.8*,-11.8,0.1,-9.6,1.2,10.3
COc1ccccc1/C=C1\C(=O)NC(=S)N(c2ccccc2)C1=O,38.2*,-7.5,6.7,0.7,-0.4,21.2*
CN(CC=CCN(C)P(=S)(N1CC1)N1CC1)P(=S)(N1CC1)N1CC1,51.5*,1.9,7.3,-3.8,-0.2,-6.0
CC(C)(C)n1nnnc1C1CN=C(c2ccccc2)c2ccccc2N1 (configuration not stated),-2.2,.,2.9,-1.6,.,.
O=C1NC(=O)N(CCC2=CCCCC2)C(=O)/C1=C\c1cccs1,30.6*,-19.1,-28.4,-18.4,-0.9,18.5
S=P(N1CCCCCC1)(N1CC1)N1CC1,30.5*,2.8,0.3,12.1,2.6,-3.5
CN(C)c1ccc(/C=C2/C(=O)NC(=O)N(Cc3ccco3)C2=O)cc1,28.9*,-0.8,-12.4,-13.4,-0.6,3.2

# Screening results (PubChem BioAssay)
